Data from ChEMBL document CHEMBL1157627, “A novel insulin secretagogue based on a dinucleoside polyphosphate scaffold” (J Med Chem, 2010).
Each block holds one compound with its values, some of them ahead of it.

Tests used:
P2Y purinoceptor 1 [1] = target: T1, P2Y purinoceptor 1 (Homo sapiens, UniProt P47900); experiment: Agonist activity at P2Y1 receptor expressed in human HEK293 cells; assay type: functional, cell-based
Pancreas [2] = experiment: Induction of insulin secretion in isolated rat pancreas; assay type: functional, tissue-based
Pancreas [3] = experiment: Induction of insulin secretion in isolated rat pancreas relative to basal level; assay type: functional
[4] = Stability in human blood assessed as half life; assay type: ADME, tissue-based
P2Y purinoceptor 1 [5] = target: T1, P2Y purinoceptor 1; experiment: Agonist activity at G-protein coupled P2Y1 receptor expressed in human 1321N1 cells assessed as increase in calcium by Fura2 assay; assay type: functional, cell-based
In short: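 Cell suspensions loaded with fura-2; [Ca2+]i read by dual-excitation spectrofluorometry at 37 °C in 10 mM HEPES-buffered saline pH 7.4 with 1 mM CaCl2 and 1 mM MgCl2. EC50 from maximal [Ca2+]i rise across concentrations; three experiments on separate days.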

Rattus norvegicus [6] = experiment: Antihyperglycemic activity against Han Wistar rat assessed as blood glucose level at […], iv after 45 mins by OGTT; assay type: functional
Rattus norvegicus [7] = experiment: Antihyperglycemic activity against Han Wistar rat assessed as increase in insulin level at […], iv after 5 mins relative to basal level; assay type: functional
[8] = Stability after 3 hrs in presence of alkaline phosphatase; assay type: ADME; conditions: isolated protein
In short: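 4 mM nucleotide with calf intestine alkaline phosphatase (12.5 units) in 0.1 M Tris-HCl, 0.1 M MgCl2, final pH 9.8, at 37 °C for 3 h. Stopped at 80 °C for 15 min, then weak anion-exchange cleanup and freeze-drying. Residual analogue quantified by change in reverse-phase HPLC peak integration over time.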

Pancreas [9] = experiment: Increase in insulin secretion in isolated rat pancreas relative to ATP; assay type: functional
[10] = Stability in human serum assessed as half life of hydrolysis; assay type: ADME, cell-free
Rattus norvegicus [11] = experiment: Antihyperglycemic activity against Han Wistar rat assessed as blood glucose level at […], iv after 150 mins by OGTT; assay type: functional
[12] = Stability in human whole blood assessed as half life; assay type: ADME, tissue-based
Rattus norvegicus [13] = experiment: Antihyperglycemic activity against Han Wistar rat assessed as blood glucose level at 1 mg/kg, po after 45 mins by OGTT; assay type: functional
In short: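 Overnight-fasted male Wistar Han rats, 10-11 weeks old, jugular-cannulated, 5 per group. Glibenclamide 1 mg/kg given orally at t = -30 min, then oral glucose 2 g/kg (3 mL/kg) at t = 0. Tail vein blood glucose read by glucometer over time, compared with saline-treated controls.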

T1 sequence (P47900 whole entry): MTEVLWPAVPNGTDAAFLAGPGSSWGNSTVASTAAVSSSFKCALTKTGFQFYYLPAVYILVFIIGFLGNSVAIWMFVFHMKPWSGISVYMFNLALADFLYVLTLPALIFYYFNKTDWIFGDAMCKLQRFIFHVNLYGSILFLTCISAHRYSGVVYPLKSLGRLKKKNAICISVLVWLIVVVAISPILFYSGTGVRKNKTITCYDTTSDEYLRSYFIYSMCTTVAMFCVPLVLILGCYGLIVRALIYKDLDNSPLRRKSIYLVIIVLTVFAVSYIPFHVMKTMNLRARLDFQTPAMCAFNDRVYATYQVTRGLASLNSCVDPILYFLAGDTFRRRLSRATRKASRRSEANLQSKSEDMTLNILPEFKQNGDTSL

EC50 (P2Y purinoceptor 1 [1]): 0.0026 µM | EC50 (Pancreas [2]): 0.028 µM
Compound: [BH3-]P(=O)(OC[C@H]1O[C@@H](n2cnc3c(N)nc(SC)nc32)[C@H](O)[C@H]1O)OP(=O)([O-])OP(=O)([O-])[O-].[Na+].[Na+].[Na+].[Na+] (stereo not given in full)
fold change (FC) (Pancreas [3]): 9

half-life [4]: 5 min
Compound: Nc1nc2c(ncn2[C@@H]2O[C@H](COP(=O)(O)OP(=O)(O)OP(=O)(O)OP(=O)(O)OC[C@H]3O[C@@H](n4cnc5c(=O)[nH]c(N)nc54)[C@H](O)[C@@H]3O)[C@@H](O)[C@H]2O)c(=O)[nH]1

Compound: CSc1nc(N)c2ncn([C@@H]3O[C@H](COP(=O)([O-])CP(=O)([O-])OP(=O)([O-])OP(=O)([O-])OC[C@H]4O[C@@H](n5cnc6c(N)nc(SC)nc65)[C@H](O)[C@@H]4O)[C@@H](O)[C@H]3O)c2n1.[Na+].[Na+].[Na+].[Na+]
EC50 (P2Y purinoceptor 1 [5]; read-out: EC50): 0.42 µM | Activity (Rattus norvegicus [6]): 100 mg/dL | FC (Rattus norvegicus [7]): 4 | Stability [8]: Stable

Compound: CSc1nc(N)c2ncn([C@@H]3O[C@H](COP(=O)([O-])OP(=O)([O-])CP(=O)([O-])OP(=O)([O-])OC[C@H]4O[C@@H](n5cnc6c(N)nc(SC)nc65)[C@H](O)[C@@H]4O)[C@@H](O)[C@H]3O)c2n1.[Na+].[Na+].[Na+].[Na+]
EC50 (P2Y purinoceptor 1 [5]; read-out: EC50): 0.46 µM | Stability [8]: Stable

Compound: CSc1nc(N)c2ncn([C@@H]3O[C@H](COP(=O)([O-])CP(=O)([O-])OP(=O)([O-])OC[C@H]4O[C@@H](n5cnc6c(N)nc(SC)nc65)[C@H](O)[C@@H]4O)[C@@H](O)[C@H]3O)c2n1.[Na+].[Na+].[Na+]
EC50 (P2Y purinoceptor 1 [5]; 1321-n1): Not Active | Stability [8]: Stable

EC50 (P2Y purinoceptor 1 [5]; read-out: EC50): 0.011 µM
Compound: Nc1ncnc2c1ncn2[C@H]1O[C@@H](COP(=O)(O)OP(=O)(O)OP(=O)(O)OC[C@@H]2O[C@H](n3cnc4c(N)ncnc43)[C@@H](O)[C@H]2O)[C@H](O)[C@@H]1O

Compound: CCCCCCSc1nc(N)c2ncn([C@H]3O[C@@H](COP(O)(=S)OP(=O)(O)OP(=O)(O)O)[C@H](O)[C@@H]3O)c2n1 (stereo not given in full)
fold change (FC) (Pancreas [9]): 100

half-life [10]: 726 min
Compound: CSc1nc(N)c2ncn([C@@H]3O[C@H](COP(=O)(O)OP(=O)(O)O)[C@@H](O)[C@H]3O)c2n1 (single isomer, unassigned)

EC50 (P2Y purinoceptor 1 [5]; read-out: EC50): 0.08 µM
Compound: CSc1nc(N)c2ncn([C@@H]3O[C@H](COP(=O)(O)OP(=O)(O)CP(=O)(O)O)[C@@H](O)[C@H]3O)c2n1 (single isomer, unassigned)
Activity (Rattus norvegicus [11]): 85 mg/dL

EC50 (P2Y purinoceptor 1 [5]; read-out: EC50): 0.014 µM
Compound: Nc1ncnc2c1ncn2[C@@H]1O[C@H](COP(=O)(O)OP(=O)(O)O)[C@@H](O)[C@H]1O [ADENOSINE DIPHOSPHATE]

half-life [12]: 2 min
Compound: Nc1ncnc2c1ncn2[C@@H]1O[C@H](COP(=O)(O)OP(=O)(O)OP(=O)(O)OP(=O)(O)OC[C@H]2O[C@@H](n3cnc4c(N)ncnc43)[C@H](O)[C@@H]2O)[C@@H](O)[C@H]1O [DIADENOSINE TETRAPHOSPHATE]

Compound: COc1ccc(Cl)cc1C(=O)NCCc1ccc(S(=O)(=O)NC(=O)NC2CCCCC2)cc1 [GLYBURIDE]
Activity (Rattus norvegicus [13]): 63 mg/dL
